Reference: ChEMBL document CHEMBL1240328, “Selective compounds define Hsp90 as a major inhibitor of apoptosis in small-cell lung cancer” (Nat Chem Biol, 2007)
The source made the active and inactive calls.

How the values were obtained:
[1] = molecular target: Heat shock protein HSP 90-beta (Homo sapiens) (UniProt P08238); assay: Inhibition of HSP90-mediated proliferation of human NCI-N417 cells at 0.3 to 0.5 uM after 72 to 96 hrs by sulforhodamine B assay; assay type: cell-based; details: NCI-H417
NCI-H417 [2] = assay: Anticancer activity against human NCI-N417 cells xenografted in ip dosed athymic mouse assessed as tumor caspase-3 cleavage administered daily for 5 consecutive days measured after 12 hrs post last dose by immunohistochemistry; assay type: functional, organism-based
Method in brief: (§1)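 Nude athymic (nu/nu) mice carrying NCI-N417 xenografts (cells injected with Matrigel), treated once tumors were 7–9 mm in diameter. Dosing was five consecutive daily i.p. doses of 100 mg kg–1, and mice were killed 12 h after the last dose (n = 2). Tumors were analyzed by immunohistochemistry for cleaved caspase-3, Ki-67 and p-Akt, with vehicle-treated tumors as comparison.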

[3] = molecular target: Heat shock protein HSP 90-beta (Homo sapiens) (UniProt P08238); assay: Inhibition of HSP90-mediated proliferation of human NCI-H69 cells at 0.3 to 0.5 uM after 72 to 96 hrs by intracellular ATP level assay
NCI-H417 [4] = assay: Anticancer activity against human NCI-N417 cells xenografted in athymic mouse assessed as tumor growth inhibition at nontoxic dose administered ip daily for 5 consecutive days measured on day 20 post tumor implantation; assay type: functional, organism-based
Method in brief: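 Nude athymic mice (n = 4) bearing NCI-N417 tumors of V = 50–90 mm3 were dosed i.p. and tumor growth was monitored. Results are given as mean ± s.d.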

[5] = molecular target: Heat shock protein HSP 90-beta (Homo sapiens) (UniProt P08238); assay: Inhibition of HSP90-mediated antiapoptotic activity in human WBA cells assessed as induction of cell growth arrest at 10 after 96 hrs by propidium iodide staining-based flow cytometry
[6] = Drug level in tumor of human NCI-N417 cell-xenograft athymic mouse model at 75 mg/kg, ip administered as single dose after 3 hrs by HPLC/MS/MS analysis; assay type: ADME, organism-based, Neoplasm; design: dose 75 mg/kg, route intraperitoneal; details: in vivo
Method in brief: (§2)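 Nude mice bearing NCI-N417 xenografts received a single i.p. dose of 75 mg kg–1. Animals (n = 3) were killed at set times from 3 to 36 h. Tumors and brains were harvested and halved, and tumor drug content was quantified by HPLC/MS/MS.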

[7] = molecular target: Heat shock protein HSP 90-beta (Homo sapiens) (UniProt P08238); assay: Inhibition of HSP90-mediated proliferation of human NCI-H209 cells at 0.3 to 0.5 uM after 72 to 96 hrs by intracellular ATP level assay
[8] = Drug level in tumor of human NCI-N417 cell-xenograft athymic mouse model at 75 mg/kg, ip administered as single dose after 6 hrs by HPLC/MS/MS analysis; assay type: ADME, organism-based, Neoplasm; design: dose 75 mg/kg, route intraperitoneal; details: in vivo; method in brief: as §2
[9] = molecular target: Heat shock protein HSP 90-beta (Homo sapiens) (UniProt P08238); assay: Inhibition of HSP90-mediated proliferation of human SKBR3cells after 72 hrs by sulforhodamine B assay
NCI-H417 [10] = assay: Anticancer activity against human NCI-N417 cells xenografted in ip dosed athymic mouse assessed as decrease in tumor Akt activity administered daily for 5 consecutive days measured after 12 hrs post last dose by immunohistochemistry; assay type: functional, organism-based; method in brief: as §1
[11] = molecular target: Heat shock protein HSP 90-beta (Homo sapiens) (UniProt P08238); assay: Inhibition of HSP90-mediated proliferation of human NCI-H187 cells at 0.3 to 0.5 uM after 72 to 96 hrs by intracellular ATP level assay
[12] = molecular target: Heat shock protein HSP 90-beta (Homo sapiens) (UniProt P08238); assay: Inhibition of HSP90-mediated antiapoptotic activity in human H69AR cells assessed as induction of cell growth arrest at 10 after 96 hrs by propidium iodide staining-based flow cytometry
[13] = molecular target: Heat shock protein HSP 90-beta (Homo sapiens) (UniProt P08238); assay: Inhibition of HSP90 in chemo-resistant human WBA cells at 100 uM after 24 hrs by fluorescence polarization assay; assay type: cell-based
Method in brief: (§3)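 Competitive fluorescence polarization in lysates of H69AR, SKI-AC3 and WBA cells, prepared in HFB buffer pH 7.3 and normalized to Hsp90. Tracer was 3 nM Cy3B-geldanamycin, with incubation for 24 h at 4 °C. EC50 was defined as 50% tracer displacement.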

[14] = molecular target: Heat shock protein HSP 90-beta (Homo sapiens) (UniProt P08238); assay: Binding affinity to HSP90 in human NCI-H187 cells after 24 hrs by fluorescence polarization assay
[15] = molecular target: Heat shock protein HSP 90-beta (Homo sapiens) (UniProt P08238); assay: Inhibition of HSP90-mediated proliferation of human NCI-H526 cells at 0.3 to 0.5 uM after 72 to 96 hrs by sulforhodamine B assay; assay type: cell-based
[16] = molecular target: Heat shock protein HSP 90-beta (Homo sapiens) (UniProt P08238); assay: Binding affinity to HSP90 in human NCI-H510 cells after 24 hrs by fluorescence polarization assay; assay type: cell-based
[17] = molecular target: Heat shock protein HSP 90-beta (Homo sapiens) (UniProt P08238); assay: Inhibition of HSP90-mediated proliferation of human NCI-H510 cells at 0.3 to 0.5 uM after 72 to 96 hrs by intracellular ATP level assay
[18] = Drug level in tumor of human NCI-N417 cell-xenograft athymic mouse model at 75 mg/kg, ip administered as single dose after 36 hrs by HPLC/MS/MS analysis; assay type: ADME, organism-based, Neoplasm; design: dose 75 mg/kg, route intraperitoneal; details: in vivo; method in brief: as §2
[19] = molecular target: Heat shock protein HSP 90-beta (Homo sapiens) (UniProt P08238); assay: Inhibition of HSP90 in chemo-resistant human SKI-AC3 cells at 100 uM after 24 hrs by fluorescence polarization assay; assay type: cell-based; method in brief: as §3
NCI-H417 [20] = assay: Anticancer activity against human NCI-N417 cells xenografted in athymic mouse assessed as decrease in tumor Akt activity at 75 mg/kg, ip administered as single dose measured after 36 hrs post dose by Western blot
[21] = molecular target: Heat shock protein HSP 90-beta (Homo sapiens) (UniProt P08238); assay: Binding affinity to HSP90 in human NCI-H209 cells after 24 hrs by fluorescence polarization assay; assay type: cell-based
[22] = molecular target: Heat shock protein HSP 90-beta (Homo sapiens) (UniProt P08238); assay: Binding affinity to HSP90 in human NCI-N417 cells after 24 hrs by fluorescence polarization assay; assay type: cell-based; details: NCI-H417
[23] = molecular target: Heat shock protein HSP 90-beta (Homo sapiens) (UniProt P08238); assay: Binding affinity to HSP90 in human SKBR3 cells after 24 hrs by fluorescence polarization assay; details: SK-BR-3
[24] = molecular target: Heat shock protein HSP 90-beta (Homo sapiens) (UniProt P08238); assay: Binding affinity to HSP90 in human NCI-H526 cells after 24 hrs by fluorescence polarization assay; assay type: cell-based
[25] = Drug level in tumor of human NCI-N417 cell-xenograft athymic mouse model at 75 mg/kg, ip administered as single dose after 12 hrs by HPLC/MS/MS analysis; assay type: ADME, organism-based, Neoplasm; design: dose 75 mg/kg, route intraperitoneal; details: in vivo; method in brief: as §2
[26] = Drug level in tumor of human NCI-N417 cell-xenograft athymic mouse model at 75 mg/kg, ip administered as single dose after 8 hrs by HPLC/MS/MS analysis; assay type: ADME, organism-based, Neoplasm; design: dose 75 mg/kg, route intraperitoneal; details: in vivo; method in brief: as §2
[27] = molecular target: Heat shock protein HSP 90-beta (Homo sapiens) (UniProt P08238); assay: Binding affinity to HSP90 in human NCI-H146 cells after 24 hrs by fluorescence polarization assay; assay type: cell-based
[28] = molecular target: Heat shock protein HSP 90-beta (Homo sapiens) (UniProt P08238); assay: Inhibition of HSP90-mediated proliferation of human NCI-H146 cells at 0.3 to 0.5 uM after 72 to 96 hrs by intracellular ATP level assay
[29] = molecular target: Heat shock protein HSP 90-beta (Homo sapiens) (UniProt P08238); assay: Binding affinity to HSP90 in human NCI-H69 cells after 24 hrs by fluorescence polarization assay
NCI-H417 [30] = assay: Anticancer activity against human NCI-N417 cells xenografted in athymic mouse assessed as decrease in tumor Akt activity at 75 mg/kg, ip administered daily for 5 consecutive days measured after 6 hrs post last dose by immunohistochemistry; assay type: functional, organism-based; design: dose 75 mg/kg
[31] = molecular target: Heat shock protein HSP 90-beta (Homo sapiens) (UniProt P08238); assay: Inhibition of HSP90 in chemo-resistant human H69AR cells at 100 uM after 24 hrs by fluorescence polarization assay; assay type: cell-based; method in brief: as §3
[32] = Drug level in tumor of human NCI-N417 cell-xenograft athymic mouse model at 75 mg/kg, ip administered as single dose after 24 hrs by HPLC/MS/MS analysis; assay type: ADME, organism-based, Neoplasm; design: dose 75 mg/kg, route intraperitoneal; details: in vivo; method in brief: as §2
[33] = molecular target: Heat shock protein HSP 90-beta (Homo sapiens) (UniProt P08238); assay: Inhibition of HSP90-mediated antiapoptotic activity in human SKI-AC3 cells assessed as induction of cell growth arrest at 10 after 96 hrs by propidium iodide staining-based flow cytometry

Chain of Heat shock protein HSP 90-beta (Homo sapiens) (P08238 whole entry): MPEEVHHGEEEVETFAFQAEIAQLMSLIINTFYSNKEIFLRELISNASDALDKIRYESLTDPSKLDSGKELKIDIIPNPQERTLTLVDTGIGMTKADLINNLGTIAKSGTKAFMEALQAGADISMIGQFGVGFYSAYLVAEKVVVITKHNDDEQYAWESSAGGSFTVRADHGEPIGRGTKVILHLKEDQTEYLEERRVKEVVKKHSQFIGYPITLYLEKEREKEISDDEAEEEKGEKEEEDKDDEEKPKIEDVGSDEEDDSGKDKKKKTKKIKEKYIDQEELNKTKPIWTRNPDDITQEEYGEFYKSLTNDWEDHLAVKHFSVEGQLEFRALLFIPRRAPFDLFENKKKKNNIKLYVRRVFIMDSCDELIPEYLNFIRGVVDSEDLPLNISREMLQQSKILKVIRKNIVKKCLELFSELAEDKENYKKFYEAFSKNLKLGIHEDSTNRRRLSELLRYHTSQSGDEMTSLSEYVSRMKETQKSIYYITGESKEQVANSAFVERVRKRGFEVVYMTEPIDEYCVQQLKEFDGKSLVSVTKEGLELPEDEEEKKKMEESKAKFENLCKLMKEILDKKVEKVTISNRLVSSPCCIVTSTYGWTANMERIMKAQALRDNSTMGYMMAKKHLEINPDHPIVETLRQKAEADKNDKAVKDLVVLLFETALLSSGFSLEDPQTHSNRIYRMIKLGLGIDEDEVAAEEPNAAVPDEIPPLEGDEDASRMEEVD

Which inhibition [1] does the source give for `CC(C)NCCCn1c(Sc2cc3c(cc2I)OCO3)nc2c(N)ncnc21` [PU-H71] here?
Its inhibition is 50%.

What about the Activity (NCI-H417 [2]) of the same compound?
Its Activity is “Dose-dependent effect”.

And the inhibition [3]?
The inhibition was 50%.

And the inhibition (NCI-H417 [4])?
The inhibition was “Active”.

What about the Activity [5] of the same compound?
The Activity was “Active”.

What about the Drug uptake [6] of the same compound?
The Drug uptake was “Active”.

And the inhibition [7]?
Its inhibition is 50%.

What about the Drug uptake [8] of the same compound?
The Drug uptake was “Active”.

And the inhibition [9]?
The inhibition was “Active”.

What about the inhibition (NCI-H417 [10]) of the same compound?
The inhibition was “Dose-dependent effect”.

And the inhibition [11]?
The inhibition was 50%.

What about the Activity [12] of the same compound?
Its Activity is “Active”.

And the inhibition [13]?
The inhibition was “Active”.

And the Activity [14]?
Its Activity is “Active”.

And the inhibition [15]?
The inhibition was 50%.

And the Activity [16]?
The Activity was “Active”.

What about the inhibition [17] of the same compound?
The inhibition was 50%.

What about the Drug uptake [18] of the same compound?
The Drug uptake was “Active”.

And the inhibition [19]?
Its inhibition is “Active”.

What about the Activity (NCI-H417 [20]) of the same compound?
Its Activity is “Active”.

And the Activity [21]?
The Activity was “Active”.

And the Activity [22]?
The Activity was “Active”.

And the Activity [23]?
Its Activity is “Active”.

And the Activity [24]?
The Activity was “Active”.

And the Drug uptake [25]?
Its Drug uptake is “Active”.

What about the Drug uptake [26] of the same compound?
The Drug uptake was “Active”.

And the Activity [27]?
The Activity was “Active”.

What about the inhibition [28] of the same compound?
Its inhibition is 50%.

What about the Activity [29] of the same compound?
The Activity was “Active”.

What about the Activity (NCI-H417 [30]) of the same compound?
Its Activity is “Active”.

What about the inhibition [31] of the same compound?
Its inhibition is “Active”.

And the Drug uptake [32]?
Its Drug uptake is “Active”.

And the Activity [33]?
The Activity was “Active”.
